Laboratory results as given in PMC8419108 (Molecular Cancer Therapeutics, 2021).

Legend:
[1] = tested on: MCF10A cells stably expressing Halo-KRAS^G12V; assay: Immunoblot analysis of cell signaling in KRAS^G12V-MCF10A cells; assay type: cell-based; conditions: 1 hour treatment
[2] = tested on: RAS-deficient MEFs reconstituted with KRAS^Q61R; assay: Immunoblot/immunoprecipitation analysis of cell signaling in KRAS^Q61R MEFs; assay type: cell-based, mouse
In short: (§1)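 RAS-deficient MEFs reconstituted with KRAS^Q61R or BRAF^V600E were grown in DMEM with 10% FBS at 37°C, 5% CO₂. Cells were plated at about 70% confluency and treated 48 h later for 1 h. They were lysed in NP-40 buffer (pH 8.0) for 15 min at 4°C, equalised by Bradford, and immunoblotted for pERK and total ERK. Blots are representative of ≥2 independent experiments.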

[3] = tested on: RAS-deficient MEFs reconstituted with BRAF^V600E; assay: Immunoblot analysis of cell signaling in BRAF^V600E MEFs; assay type: cell-based, mouse; conditions: 1 hour treatment
In short: as §1

[4] = biological target: KRAS^Q61R/CRAF^WT interaction (Homo sapiens, UniProt P01116+P04049, Q61R); assay: NanoBRET assay of Halo-KRAS^Q61R/Nano-CRAF^WT binding in live 293FT cells; assay type: cell-based
[5] = tested on: KRAS^G12V or CRAF-RBD; assay: SPR analysis, result summarised over both targets; assay type: binding; conditions: single dose 100 μmol/L or dose-response 100–1.56 μmol/L
[6] = biological target: KRAS^G12D (Homo sapiens, UniProt P01116, G12D); assay: SPR binding to captured avi-KRAS^G12D-GppNHp; conditions: GppNHp-loaded KRAS^G12D; 100–1.56 μmol/L
In short: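 Avi-KRAS^G12D (aa 2–188) loaded with GppNHp was captured on a Neutravidin-coupled CM5 chip in a Biacore S200. Compounds were injected as a 2-fold series from 100 to 1.56 µmol/L over 2,300 RU, or singly at 100 µmol/L over 3,800 RU. Buffer was HEPES pH 7.5 with NaCl, Tween 20, MgCl₂ and 2.5% DMSO. Reference-cell and buffer responses were subtracted, with DMSO-mismatch correction.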

[7] = biological target: CRAF-RBD (Homo sapiens, UniProt P04049); assay: SPR binding to captured avi-CRAF-RBD; conditions: 100–1.56 μmol/L
In short: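 Avi-tagged CRAF-RBD (aa 52–131) was captured on a Neutravidin-coupled CM5 chip in a Biacore S200. A 2-fold series from 100 to 1.56 µmol/L was injected over 1,785 RU, and single 100 µmol/L doses over 3,000 RU. Reference-cell and buffer responses were subtracted, and DMSO mismatches were corrected with a standard curve.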

Compound: COc1cc(/C=C(\C#N)C(N)=O)cc(CSc2nc3ccccc3s2)c1O [AG825]
- pERK levels (ERK activation) [1]: increased RAS-dependent ERK activation
- BRAF/CRAF dimer formation (CRAF immunoprecipitation probed for BRAF) ([2]; 10 μmol/L for 1 hour): increase the detection of heterodimerized CRAF/BRAF complexes
- pERK levels (ERK activation) ([2]; 1 hour treatment, immunoblot): increased RAS-dependent ERK activation
- pERK levels (ERK activation) [3]: pERK levels were reduced

Compound: CC(C)=C[C@H]1C[C@H](C)[C@]2(CC[C@]3(C)C[C@H]4[C@H](C(=O)C[C@@]4(C)O)/C(C=O)=C\C[C@H]32)O1 [Ophiobolin A]
- IC50 [4]: 1.08 µM
- SPR binding to KRAS or the CRAF-RBD [5]: inability to detect binding
- pERK levels (ERK activation) [1]: dose-dependent decrease
- pMEK levels (phosphorylation and activation of MEK) [1]: dose-dependent decrease
- phosphorylation of endogenous CRAF on S338 (pS338-CRAF) [1]: reduced the phosphorylation of CRAF on S338
- pERK levels (ERK activation) ([2]; 1 hour treatment, immunoblot): reduced pERK levels in a dose-dependent manner
- phosphorylation of endogenous CRAF on S338 (pS338-CRAF) ([2]; 1 hour treatment, immunoblot): reduced the phosphorylation of CRAF on S338

Compound: CN1C(=O)[C@]23CC4=CC=C[C@H](O)[C@H]4N2C(=O)[C@@]1(CO)SS3 [Gliotoxin]
- IC50 [4]: 2.8 µM
- pERK levels (ERK activation) [1]: inhibit RAS-dependent ERK activation
- pERK levels (ERK activation) ([2]; 1 hour treatment, immunoblot): inhibit RAS-dependent ERK activation

Compound: CC(C)=CCC[C@]1(C)C=Cc2c(O)c3c(c(CC=C(C)C)c2O1)O[C@]12C(=C[C@@H]4C[C@H]1C(C)(C)O[C@@]2(C/C=C(/C)C(=O)O)C4=O)C3=O [Gambogic acid]
- IC50 [4]: 1.7 µM

Compound: CC(C)(C)c1ccc(C(O)CCCN2CCC(C(O)(c3ccccc3)c3ccccc3)CC2)cc1 (centres unmarked) [Terfenadine]
- IC50 [4]: 6 µM

Compound: Cc1cc2c(C(C)C)c(O)c(O)c(C=O)c2c(O)c1-c1c(C)cc2c(C(C)C)c(O)c(O)c(C=O)c2c1O [Gossypol]
- IC50 [4]: 5.2 µM

Compound: COc1cc(CCN)c2c(c1OC)SSSSS2 [Varacin]
- IC50 [4]: 9.5 µM

Compound: CCOc1nc2cccc(C(=O)OC(C)OC(=O)OC3CCCCC3)c2n1Cc1ccc(-c2ccccc2-c2nnn[nH]2)cc1 (centres unmarked) [Candesartan cilexetil]
- IC50 [4]: 5.4 µM

Compound: Swinhopeptolide
- SPR binding to KRAS^G12D [6]: slow on/off rates and possible non-specific binding
- SPR binding to CRAF-RBD [7]: slow on/off rates and possible non-specific binding

Compound: CN1CCN(CCCN2c3ccccc3Sc3ccc(C(F)(F)F)cc32)CC1 [Trifluoperazine]
- IC50 [4]: 14.3 µM

Compound: CN(C)CCOc1ccc(-c2nc(-c3ccncc3)c(-c3ccc4c(c3)CC/C4=N\O)[nH]2)cc1 [SB590885]
- increase of the Halo-KRAS^Q61R/Nano-CRAF^WT interaction (BRET signal) ([4]; 0.5 and 1 μmol/L for 4 hours, normalized BRET signal): approximately 35%

Compound: C/C=C(/C)C(=O)O[C@H]1C(C)=C2[C@H]([C@@H]1OC(=O)CCCCCCC)[C@@](C)(OC(C)=O)C[C@H](OC(=O)CCC)[C@@]1(O)[C@H]2OC(=O)[C@@]1(C)O [Thapsigargin]
- IC50 [4]: 14 µM

Compound: Clc1ccc(C(c2ccc(Cl)cc2)n2cc[n+](CC(OCc3ccc(Cl)cc3Cl)c3ccc(Cl)cc3Cl)c2)cc1 (centres unmarked) [Calmidazolium chloride]
- IC50 [4]: 3.6 µM
- SPR binding to KRAS^G12D [6]: non-selective and non-saturable binding
- SPR binding to CRAF-RBD [7]: non-selective and non-saturable binding

Compound: CC(C)(C)CC(C)(C)NCC(O)COc1ccc(C(C)(C)c2ccc(OCC(O)CNC(C)(C)CC(C)(C)C)cc2)cc1.Cl (centres unmarked) [NSC145366]
- pERK levels (ERK activation) [1]: inhibited ERK activation
- pERK levels (ERK activation) ([2]; 1 hour treatment, immunoblot): inhibited ERK activation
- pERK levels (ERK activation) [3]: suppressed pERK levels

Compound: CN1C(=O)[C@]2(Cc3cn([C@]45C[C@@]67SS[C@@](CO)(C(=O)N6[C@H]4Nc4ccccc45)N(C)C7=O)c4ccccc34)SS[C@@]1(CO)C(=O)N2C [Chetomin]
- IC50 [4]: 2.9 µM

Compound: C[C@@H]1O[C@@H](O[C@H]2[C@H](O[C@H]3CO[C@@H](O[C@H]4CC[C@]5(C)[C@H]6CC[C@]78OC[C@@]9(CC[C@](C)(C=O)C[C@H]97)[C@H](O)C[C@@]8(C)[C@]6(C)CC[C@H]5C4(C)C)[C@H](O[C@@H]4O[C@H](CO)[C@@H](O)[C@H](O)[C@H]4O)[C@H]3O)O[C@H](CO)[C@@H](O)[C@@H]2O)[C@H](O)[C@H](O)[C@H]1O [Ardisiacrispin B]
- IC50 [4]: 5 µM
